# Published values pooled from the literature.
Structure (SMILES),target or system,test,test system,conditions,measurement,result
CCCCCCC/C=C/C(=O)N1C(=O)/C(=C(\O)CCCC)C(=O)C1CC(C)C (stereo not drawn),Burkholderia cepacia,microbial growth,ATCC25416,,MIC,> 200 µg/mL
OCCOCCN1CCN(C(c2ccccc2)c2ccc(Cl)cc2)CC1 (stereo not drawn),human PBMC,cell migration,,10 µM,inhibition,7%
C/C(O)=C1\C(=O)C(CC(C)C)N(C(=O)CCCCCc2ccccc2)C1=O (stereo not drawn),Burkholderia cepacia,microbial growth,ATCC25416,,MIC,> 200 µg/mL
O=C(Oc1ccc(I)cc1)[c-]1cccc1.[Fe+2].c1cc[cH-]c1,MCF-10A,"cell growth or viability, MTT",,72 h,IC50,7 µM
C=C(CCC=C(C)C)[C@H]1CC[C@H]2[C@@H]3CCC4=CC(=O)CC[C@]4(C)[C@H]3CC[C@@]12C,Leishmania mexicana,parasite growth,,"48 h, promastigote",IC50,30 µM
CCCCCCC/C=C/C(=O)N1C(=O)/C(=C(\O)c2ccc(OCOCCOC)cc2)C(=O)C1CC(C)C (stereo not drawn),Burkholderia cepacia,microbial growth,ATCC25416,,MIC,> 200 µg/mL
CN[C@@H]1[C@H](O)[C@H](NC)[C@H]2O[C@@]3(O)C(=O)C[C@@H](C)O[C@H]3O[C@@H]2[C@H]1O,Burkholderia cepacia,"microbial growth, broth dilution",ATCC25416,,MIC,50 µg/mL
O=c1ccc2ccc3occc3c2o1,,"tubulin polymerisation, inhibitor",,10 µM,inhibition,57.1%
Cc1cc(C)c(-n2ccn(-c3c(C)cc(C)cc3C)c2=[Se])c(C)c1,HCT-15,"cell growth or viability, MTT",,72 h,IC50,10.7 µM
Cc1ccc(Cl)c(Nc2ccccc2C(=O)O)c1Cl,human PBMC,cell migration,,10 µM,inhibition,100%
C=C(CCC=C(C)C)[C@H]1CC[C@H]2[C@@H]3CC=C4C[C@@H](O)CC[C@]4(C)[C@H]3CC[C@]12C,Leishmania mexicana,parasite growth,,"48 h, promastigote",IC50,> 262 µM
CCCCCCCCCOc1ccc2[nH]cc(CCN)c2c1,CAL-27,cell growth or viability,,72 h,IC50,4.11 µM
